# pEC50, pIC50: −log10 of the molar value. Calls of active or inactive are those of the source.
# Tests used:
# Rattus norvegicus [1] = species on record: Rattus norvegicus; experiment: Positive allosteric modulation of rat alpha1beta2gamma2L GABAA receptor expressed in Xenopus laevis oocytes assessed as potentiation of GABA-induced chloride current elicitation at 10 uM by two-electrode voltage clamp technique relative to control; format: cell-based
# [2] = Displacement of [35S]TBPS from rat picrotoxin binding site of GABAA receptor after 2 hrs by scintillation counting analysis
# How it was run: (§1)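 [35S]TBPS binding inhibition; duplicate experiments each run in triplicate, mean ± SEM. Highest concentration tested 30 μM; IC50 from fitted binding curve, with maximal displacement noted where inhibition was partial.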
# Rattus norvegicus [3] = species on record: Rattus norvegicus; experiment: Positive allosteric modulation of rat alpha1beta2gamma2L GABAA receptor expressed in Xenopus laevis oocytes assessed as potentiation of GABA-induced chloride current elicitation at 0.1 uM by two-electrode voltage clamp technique relative to control; format: cell-based
# Rattus norvegicus [4] = species on record: Rattus norvegicus; experiment: […] of rat alpha1beta2gamma2L GABAA receptor expressed in Xenopus laevis oocytes assessed as chloride current elicitation at 10 uM by two-electrode voltage clamp technique relative to GABA; format: cell-based
# How it was run: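 Rat α1β2γ2L GABAA receptors expressed in Xenopus oocytes, at least four oocytes. Direct current gated by 10 μM compound without GABA, expressed as the ratio of compound-only current to current evoked by 2 μM GABA; mean ± SEM.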
# Rattus norvegicus [5] = species on record: Rattus norvegicus; experiment: Positive allosteric modulation of rat alpha1beta2gamma2L GABAA receptor expressed in Xenopus laevis oocytes assessed as potentiation of GABA-induced chloride current elicitation by two-electrode voltage clamp technique relative to control; format: cell-based
# Xenopus laevis [6] = experiment: Anesthetic effect on prelimb-bud stage Xenopus laevis tadpole assessed as loss of swimming reflex after 3 hrs; format: functional, organism-based
# Xenopus laevis [7] = experiment: Anesthetic effect on prelimb-bud stage Xenopus laevis tadpole assessed as loss of righting reflex after 3 hrs; format: functional, organism-based
# Rattus norvegicus [8] = species on record: Rattus norvegicus; experiment: Positive allosteric modulation of rat alpha1beta2gamma2L GABAA receptor expressed in Xenopus laevis oocytes assessed as potentiation of GABA-induced chloride current elicitation at 1 uM by two-electrode voltage clamp technique relative to control; format: cell-based
# [9] = Lipophilicity, log P of the compound; format: physicochemical; conditions: octanol/water
# HEK293 [10] = experiment: Positive allosteric modulation of wild type rat alpha1beta2gamma2L GABAA receptor expressed in HEK293 cells assessed as longest-lived intracluster closed time at 20 uM by […] relative to control; format: cell-based
# Mus musculus [11] = experiment: Anesthetic effect in mouse assessed as recovery of righting reflex at 8 to 16 mg/kg, iv; format: functional; conditions: dose mg/kg 8-16
# How it was run: (§2)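 Mice were given intravenous tail-vein injections at 8 and 16 mg/kg. The compound was in 22.5% aqueous 2-(hydroxypropyl)-β-cyclodextrin. Anesthesia was defined as loss of righting reflex, and onset, duration and recovery of the reflex were followed.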
# HEK293 [12] = experiment: Positive allosteric modulation of wild type rat alpha1beta2gamma2L GABAA receptor expressed in HEK293 cells assessed as potentiation of GABA-induced chloride current elicitation at 20 uM by […] relative to control; format: cell-based
# How it was run: (§3)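 HEK 293 cells expressing wild-type or α1 mutant receptors, whole-cell recording. Peak currents elicited by GABA at 5 μM for wild type or 10 μM for mutants (11–17% of maximal), with or without 20 μM compound. Mean ± S.D., 4–7 cells per receptor–compound combination.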
# Mus musculus [13] = experiment: Anesthetic effect in mouse assessed as duration of loss of righting reflex at 1 mg/kg, iv; format: functional, organism-based; set-up: dose 1 mg/kg
# How it was run: (§4)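 Tail-vein injection in mice, with anesthesia read as loss of righting reflex (LRR): duration, onset and recovery scored. Compounds were dissolved in 22.5% aqueous 2-(hydroxypropyl)-β-cyclodextrin. Lower doses came from serial dilution of the 8 mg/kg solution with 0.9% saline. Doses tested were 1, 2, 4 and 8 mg/kg.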
# Mus musculus [14] = experiment: Anesthetic effect in mouse assessed as recovery of righting reflex at 1 to 8 mg/kg, iv; format: functional; conditions: dose mg/kg 1-8
# How it was run: (§5)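 Mice, tail vein injection; compound in 22.5% aqueous 2-(hydroxypropyl)-β-cyclodextrin, lower doses by serial dilution of the 8 mg/kg stock with 0.9% saline. Anesthesia scored as loss of righting reflex; duration of LRR recorded at each dose.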
# Mus musculus [15] = experiment: Anesthetic effect in mouse assessed as duration of loss of righting reflex at 4 mg/kg, iv; format: functional; how it was run: as §4
# HEK293 [16] = experiment: Positive allosteric modulation of rat alpha1S240Lbeta2gamma2L GABAA receptor mutant expressed in HEK293 cells assessed as potentiation of GABA-induced chloride current elicitation at 20 uM by […] relative to control; format: cell-based; how it was run: as §3
# HEK293 [17] = experiment: Positive allosteric modulation of wild type rat alpha1beta2gamma2L GABAA receptor expressed in HEK293 cells assessed as OT long at 20 uM by […]; format: cell-based
# How it was run: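 Single-channel recording of rat wild-type α1β2γ2L GABAA receptors. Receptors were activated by 50 μM GABA with or without 20 μM compound, in 4-7 patches. Intracluster open-time histograms were fitted to sums of two or three exponentials, and the long open-time component was taken from the fit.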
# HEK293 [18] = experiment: Positive allosteric modulation of rat alpha1W245Lbeta2gamma2L GABAA receptor mutant expressed in HEK293 cells assessed as potentiation of GABA-induced chloride current elicitation at 20 uM by […] relative to control; format: cell-based; how it was run: as §3
# HEK293 [19] = experiment: Positive allosteric modulation of rat alpha1Q241Lbeta2gamma2L GABAA receptor mutant expressed in HEK293 cells assessed as potentiation of GABA-induced chloride current elicitation at 20 uM by […] relative to control; format: cell-based; how it was run: as §3
# Mus musculus [20] = experiment: Anesthetic effect in mouse assessed as duration of loss of righting reflex at 8 mg/kg, iv; format: functional; how it was run: as §4
# Mus musculus [21] = experiment: Anesthetic effect in mouse assessed as duration of loss of righting reflex at 2 mg/kg, iv; format: functional; how it was run: as §4
# Mus musculus [22] = experiment: Anesthetic effect in mouse assessed as onset of loss of righting reflex at 8 to 16 mg/kg, iv; format: functional; conditions: dose mg/kg 8-16; how it was run: as §2
# Mus musculus [23] = experiment: Anesthetic effect in mouse assessed as onset of loss of righting reflex at 1 to 8 mg/kg, iv; format: functional; conditions: dose mg/kg 1-8; how it was run: as §4
# HEK293 [24] = experiment: Positive allosteric modulation of wild type rat alpha1beta2gamma2L GABAA receptor expressed in HEK293 cells assessed as longest-lived intracluster open time at 20 uM by […] relative to control; format: cell-based
# Rattus norvegicus [25] = species on record: Rattus norvegicus; experiment: Displacement of [35S]TBPS from rat picrotoxin binding site of GABAA receptor at 30 uM after 2 hrs by scintillation counting analysis; how it was run: as §1
# Mus musculus [26] = experiment: Anesthetic effect in mouse assessed as duration of loss of righting reflex at 16 mg/kg, iv; format: functional; how it was run: as §5
# Xenopus laevis [27] = experiment: Anesthetic effect on prelimb-bud stage Xenopus laevis tadpole assessed as loss of swimming reflex at 10 uM after 3 hrs; format: functional, organism-based
# Xenopus laevis [28] = experiment: Anesthetic effect on prelimb-bud stage Xenopus laevis tadpole assessed as loss of righting reflex at 10 uM after 3 hrs; format: functional, organism-based
SMILES,Ratio (Rattus norvegicus [1]),pIC50 [2],Ratio (Rattus norvegicus [3]),Ratio (Rattus norvegicus [4]),Activity (Rattus norvegicus [5]),pEC50 (Xenopus laevis [6]),pEC50 (Xenopus laevis [7]),Ratio (Rattus norvegicus [8]),logP [9],Ratio (HEK293 [10]),TIME (HEK293 [17]),Ratio (HEK293 [24]),other results
CO[C@H]1C[C@@]2(C)[C@@H](CC[C@@H]3[C@@H]2CC[C@]2(C)C(=O)CC[C@@H]32)C[C@@H]1O,3.39,5.66,0.84,0.08,Dose-dependent effect,< 5.00,5.29,1.04,,,,,
CC(=O)[C@H]1CC[C@H]2[C@@H]3CC[C@H]4C[C@H](O)CC[C@]4(C)[C@H]3CC[C@]12C [BREXANOLONE],9.65,7.13,1.26,0.37,Dose-dependent effect,,,3.89,4.46,,,,
CO[C@H]1[C@H]2CC[C@H]3[C@@H]4CC(=O)C[C@]4(C)CC[C@@H]3[C@]2(C)CC[C@@H]1O,16,7.08,1.41,0.08,Dose-dependent effect,5.76,6.47,6.48,3.19,0.06,17.7 ms,0.53,Time (Mus musculus [11]): 1 min; Ratio (HEK293 [12]): 9.2; Activity (Mus musculus [13]): inactive; Time (Mus musculus [14]): 1 min; Time (Mus musculus [15]): 5 min; Ratio (HEK293 [16]): 9.4; Ratio (HEK293 [18]): 0.9; Ratio (HEK293 [19]): 1.3; Time (Mus musculus [20]): 9 min; Time (Mus musculus [21]): 1 min; Time (Mus musculus [22]): <30 s; Time (Mus musculus [23]): <30 s
CO[C@H]1[C@H](O)CC[C@]2(C)[C@H]3CC[C@]4(C)CC(=O)C[C@H]4[C@@H]3CC[C@@H]12,0.69,5.18,0.88,0.02,Dose-dependent effect,4.87,5.50,0.72,,,,,inhibition (Rattus norvegicus [25]): 65%
CO[C@H]1C[C@@]2(C)[C@@H](CC[C@H]3[C@@H]4CC(=O)C[C@@]4(C)CC[C@@H]32)C[C@@H]1O,4.48,5.90,0.92,0.01,Dose-dependent effect,5.03,5.50,1.23,,,,,
CC(=O)[C@H]1CC[C@H]2[C@@H]3CC[C@H]4C[C@H](O)CC[C@]4(C)[C@H]3C(=O)C[C@]12C [ALFAXALONE],,,,,,,,,,,,,Time (Mus musculus [11]): 1 min; Time (Mus musculus [14]): 1 min; Time (Mus musculus [26]): 4 min; Time (Mus musculus [22]): <30 s; Time (Mus musculus [23]): <30 s
C[C@@]12CC[C@H]3[C@@H](CC[C@@H]4C[C@@H](O)CC[C@]43C)[C@@H]1CC(=O)C2,34.7,7.09,1.42,0.15,Dose-dependent effect,5.76,6.26,7.72,3.71,0.05,12.4 ms,0.57,Time (Mus musculus [11]): 1 min; Ratio (HEK293 [12]): 7.8; Time (Mus musculus [14]): 1 min; Ratio (HEK293 [16]): 7.6; Ratio (HEK293 [18]): 1; Ratio (HEK293 [19]): 1.3; Time (Mus musculus [20]): 3 min; Time (Mus musculus [26]): 7 min; Time (Mus musculus [22]): <30 s; Time (Mus musculus [23]): <30 s
CO[C@@H]1C[C@]2(C)[C@H](CC[C@@H]3[C@@H]2CC[C@@]2(C)C(=O)CC[C@@H]32)C[C@H]1O,1.53,5.19,0.93,-0.01,Dose-dependent effect,< 5.00,5.62,0.93,,,,,
CO[C@@H]1C[C@]2(C)[C@H](CC[C@H]3[C@@H]4CC(=O)C[C@]4(C)CC[C@@H]32)C[C@H]1O,2.95,5.52,0.91,0.01,Dose-dependent effect,4.99,5.54,1.03,,,,,
C[C@@]12CC[C@H](O)C[C@H]1CC[C@H]1[C@@H]3CC(=O)C[C@@H]3CC[C@@H]12,3.56,5.82,0.93,0.01,Dose-dependent effect,,5.44,1.13,,0.21,16.1 ms,0.53,Activity (Xenopus laevis [27]): inactive
C[C@@]12CC[C@@H]3[C@@H]4CC[C@H](O)C[C@H]4CC[C@H]3[C@@H]1CC(=O)C2,10.5,6.62,0.97,0.02,Dose-dependent effect,5.26,5.94,2.43,3.24,0.11,9.8 ms,0.2,
O=C1C[C@@H]2CC[C@H]3[C@@H](CC[C@@H]4C[C@@H](O)CC[C@H]43)[C@@H]2C1,1.65,5.69,0.8,0,Dose-dependent effect,,,0.76,2.77,0.27,11.5 ms,0.49,Activity (Xenopus laevis [28]): inactive; inhibition (Rattus norvegicus [25]): 88%; Activity (Xenopus laevis [27]): inactive
C[C@]12CC[C@H]3[C@@H](CC[C@H]4C[C@H](O)CC[C@@]43C)[C@@H]1CC(=O)C2,9.98,6.05,1.01,-0.02,Dose-dependent effect,5.12,5.44,1.38,,,,,
CO[C@H]1[C@H]2CC[C@@H]3[C@H](CC[C@@]4(C)C(=O)CC[C@@H]34)[C@]2(C)CC[C@@H]1O,12.2,6.70,1.21,0.05,Dose-dependent effect,5.53,6.23,3.67,,,,,
CO[C@H]1[C@H](O)CC[C@]2(C)[C@H]3CC[C@]4(C)C(=O)CC[C@H]4[C@@H]3CC[C@@H]12,0.91,< 4.52,1.08,0.12,Dose-dependent effect,,,1.01,,,,,Activity (Xenopus laevis [28]): inactive; inhibition (Rattus norvegicus [25]): 45%; Activity (Xenopus laevis [27]): inactive

# — ChEMBL document CHEMBL3108741 (J Med Chem, 2014)
